Our source for the cytotoxicity values is ChEMBL document CHEMBL4513216, “Probing the Open Global Health Chemical Diversity Library for Multistage-Active Starting Points for Next-Generation Antimalarials” (ACS Infect Dis, 2020).

A short description of the series: Toxicity liver stage against HepG2, at 10uM. In kind it is cell-based. Set-up: test concentration 10 uM, cell line HepG2-A16-CD81EGFP. Conditions: human, HepG2-A16-CD81EGFP cells; read-out: INHIBITION
The method in brief:
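Uninfected HepG2-A16-CD81EGFP cells, 3 × 10^3 per well, 1536-well, plated on prespotted compound at 10 μM final, parasite-free screening media added to match infected plates; puromycin 10 μM positive, DMSO 0.5% negative; run in parallel with 48 h PbLuc assay at 37 °C, 5% CO2; viability by CellTiter-Glo luminescence, normalized to controls.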
On to `O=C(NC[C@@H]1CCCO1)c1cc(Br)cnc1N1CCCCC1`, for which the cytotoxicity at 10 µM is -1.69%.

Consider `Cc1c(CC(C#N)C(=O)Nc2cccc(O)c2)cnn1C` (stereo not given), for which the cytotoxicity at 10 µM stood at 0.781%.

`COc1coc(C(=O)Nc2nc(-c3cccnc3)cs2)cc1=O`: the cytotoxicity at 10 µM is 2.66%.

For the compound `COC(=O)CNC(=O)c1sccc1N(C)S(=O)(=O)c1ccc(Cl)cc1`, the cytotoxicity at 10 µM is -15.4%.

Take `COC(=O)C1CCCN1Cc1ccco1` (stereo not given): the cytotoxicity at 10 µM was 9.21%.

With `C[C@H]1C[C@@H]2CCN(Cc3nccs3)C[C@H]2O1`, the cytotoxicity at 10 µM was -3%.

`CN1CC2(CCN(C(=O)C3CCC3)CC2)COc2ccccc2S1(=O)=O`: the cytotoxicity at 10 µM stood at 10.2%.

`COC(=O)C(NC(=O)Nc1ccc(C(C)=O)cc1)C(C)C` (stereo not given): the cytotoxicity at 10 µM was determined as 4.31%.

Consider `COCCN1C(=O)[C@]2(CC[C@@H]3CN(C(=O)NC4CCCC4)C[C@@H]32)N=C1C`, for which the cytotoxicity at 10 µM is -8.85%.

`CNc1cccc(CC2COCCN(C(=O)c3cccnc3)C2)n1` (stereo not given): the cytotoxicity at 10 µM was -1.99%.

Regarding `CC(=O)NC1CCc2ccc(S(=O)(=O)NCc3ncccc3C)cc21` (stereo not given), the cytotoxicity at 10 µM worked out at 10.4%.

For the compound `COCC(=O)N1CCC(c2cc3nc(C)cc(C(F)(F)F)n3n2)CC1`, the cytotoxicity at 10 µM is 4.49%.

With `CC(C)N1C(=O)CO[C@H]2CCN(C(=O)c3ccc4c(c3)CCC4)CC[C@@H]21`, the cytotoxicity at 10 µM came to 3.79%.

For the compound `CNc1ncc(CN2CCCC2c2[nH]ncc2C(=O)N(C)C)cn1` (stereo not given), the cytotoxicity at 10 µM was 2.91%.

As for `Cc1cc(-c2cccnc2)nc(C2CCCN2S(C)(=O)=O)n1` (stereo not given), the cytotoxicity at 10 µM was determined as 4.36%.

Regarding `Cc1cc(C)nc(N2CCC(C(=O)Nc3ccc(C(C)C)cc3)CC2)n1`, the cytotoxicity at 10 µM was -3.02%.

With `CC(=O)N1CCCC(c2nccnc2-c2ccc(CO)cc2)C1` (stereo not given), the cytotoxicity at 10 µM is 1.03%.

Turning to `CN(Cc1nnc(C2CC2)o1)Cc1ccccc1N1CCOCC1`, the cytotoxicity at 10 µM is -7.83%.

As for `CCn1cc(S(=O)(=O)Nc2cccnc2-n2cccn2)nc1C`, the cytotoxicity at 10 µM was found to be 3.21%.

As for `COCCN(C(=O)c1cc(C)no1)c1ccc(C#N)cc1`, the cytotoxicity at 10 µM stood at 6.51%.

As for `Oc1ccc(Br)c(CNc2cccc(-c3nnc[nH]3)c2)c1`, the cytotoxicity at 10 µM is -38.9%.

Turning to `O=C(NCc1cccc(F)c1)c1cccc(C(=O)N2CCCC2)n1`, the cytotoxicity at 10 µM came out at 5.79%.

`Cc1cc(C2CCCN(Cc3ncc(C)o3)C2)n[nH]1` (stereo not given): the cytotoxicity at 10 µM came out at 4.63%.

As to `Cc1cnn(CCNCc2cc(-c3ccccc3)no2)c1`, the cytotoxicity at 10 µM was -3.03%.

As for `CCNC(=O)Nc1c(C)cnn1Cc1cc(F)ccc1F`, the cytotoxicity at 10 µM came out at 5.28%.

Turning to `CCC(CC)(CCO)CNC(=O)c1ccon1`, the cytotoxicity at 10 µM was found to be 6.27%.

For the compound `CCc1nnc2n1CCN(Cc1noc(-c3cccc(C)c3)n1)C2`, the cytotoxicity at 10 µM is 12%.

For `CN1CCCC(N2CCN(c3cc(C(F)(F)F)ccn3)CC2)C1` (stereo not given), the cytotoxicity at 10 µM is 5.12%.

Consider `Cc1cc(C(=O)CN2CCN(c3nccs3)CC2)c(C)n1C1CC1`, for which the cytotoxicity at 10 µM was determined as 10.6%.

As to `c1cc(CN2CCN(Cc3ccon3)C3(CCCCC3)C2)no1`, the cytotoxicity at 10 µM was -16.7%.

Take `N#CCCN(CCN1CCOCC1)Cc1ccc(F)c(Br)c1`: the cytotoxicity at 10 µM was -5.01%.

For the compound `Cc1ccc(NC(=O)CNc2cccc3c2CCCC3)c(Br)c1`, the cytotoxicity at 10 µM turned out to be 14.8%.

With `O=C(Nc1cccnc1)[C@H]1CN(Cc2cccs2)C[C@H]2OCC[C@@H]12`, the cytotoxicity at 10 µM was -109%.

Regarding `CCCOC(=O)N1CCc2cccc(S(=O)(=O)N3CCOCC3)c2C1`, the cytotoxicity at 10 µM was -6.85%.

For `Cn1cccc1-c1cc(C(=O)N2CCCCC2c2ccc(F)cc2)[nH]n1` (stereo not given), the cytotoxicity at 10 µM is -2.8%.

With `O=C(Cn1ccc2ncccc2c1=O)N1CCSCC1`, the cytotoxicity at 10 µM is -3.06%.

With `CC(C)n1cccc1C(=O)N1CC[C@@H](NC(=O)c2ccccn2)[C@H](O)C1`, the cytotoxicity at 10 µM was determined as 2.35%.

In the case of `Cn1cc(CN(C(=O)C2COc3ccccc3C2)C2CC2)cn1` (stereo not given), the cytotoxicity at 10 µM was determined as 1.81%.

On to `CCc1nc(CN(C)c2nccc(N3CCCC(O)C3)n2)no1` (stereo not given), for which the cytotoxicity at 10 µM came out at 0.324%.

Consider `COCCC1(C(=O)O)CCCN(c2cc(C)c3ccccc3n2)C1` (stereo not given), for which the cytotoxicity at 10 µM was -38.7%.

As for `CC(C)c1nccc(C2(c3ccccc3Cl)CCNCC2)n1`, the cytotoxicity at 10 µM came to 1.93%.

On to `CCC(Nc1cccc(OC)c1)C(=O)N(CCOC)Cc1cnn(C)c1` (stereo not given), for which the cytotoxicity at 10 µM was -1.28%.

In the case of `Cn1c(CCC(=O)N2CCCC3(CC2)CNC(=O)O3)nc2cccnc21` (stereo not given), the cytotoxicity at 10 µM is -3.56%.

Consider `CN(Cc1cc2n(n1)CCCNC2)Cc1ccno1`, for which the cytotoxicity at 10 µM amounted to 2.57%.

On to `COCCN(Cc1cnn(C)c1)C(=O)C1CCC(=O)N(C2CCCC2)C1` (stereo not given), for which the cytotoxicity at 10 µM amounted to 6.11%.

As for `O=C1CC(c2ncc(-c3ccc4c(c3)OCCO4)[nH]2)CN1C1CCCC1` (stereo not given), the cytotoxicity at 10 µM is 10.8%.

For the compound `O=C(CCC(F)(F)F)N1CCCC(CO)(CC2CC2)C1` (stereo not given), the cytotoxicity at 10 µM came to 2.75%.

Regarding `Cc1ccn2c(F)c(C(=O)N3CCC4(CCC(=O)N(C)C4)CC3)nc2c1`, the cytotoxicity at 10 µM amounted to 5.96%.

On to `CN(CCc1ccccc1)c1cnn(CC(=O)N2CCOCC2)c(=O)c1`, for which the cytotoxicity at 10 µM is 1.77%.

Regarding `CN1CCCNC(=O)C12CCN(C(=O)c1ccc3[nH]cnc3c1)CC2`, the cytotoxicity at 10 µM was -1.16%.

With `C=C(C)COc1ccccc1NC(=O)NC1CCOCC1`, the cytotoxicity at 10 µM is 4.67%.

Consider `CCN(Cc1nc(COC)no1)C[C@]1(O)CCCN2CCCC[C@@H]21`, for which the cytotoxicity at 10 µM was -0.124%.

For `NCCn1cc(C(=O)NCc2ccccc2-n2cccn2)nn1`, the cytotoxicity at 10 µM is -2.34%.

On to `Cc1ccc2c(ccn2CCC(=O)O)c1`, for which the cytotoxicity at 10 µM is -3.69%.

For the compound `O=C(c1ccc(Cn2ccccc2=O)o1)N1CCSCC1`, the cytotoxicity at 10 µM is -14.8%.

As for `COc1ncccc1CNC(=O)c1ccc(C)[nH]c1=O`, the cytotoxicity at 10 µM is -2.22%.

With `Cn1cc(NC(=O)N2CCC(Cc3ccccc3)CC2)ccc1=O`, the cytotoxicity at 10 µM is 1.07%.

`Cc1noc(C)c1CNC(=O)N1CCC(Cc2cnn(C)c2)C1` (stereo not given): the cytotoxicity at 10 µM is -8.66%.

Consider `O=C(NCCCn1cncn1)N1CCCCCC1`, for which the cytotoxicity at 10 µM is -7.1%.

Regarding `CC(C)(C)n1ncc2c1CCCC2NCc1cccc2c1OCO2` (stereo not given), the cytotoxicity at 10 µM is 3.37%.

For `Cn1ccc(CN2CCC(CCc3ccc(O)cc3)CC2)cc1=O`, the cytotoxicity at 10 µM was 1.2%.

In the case of `Cc1noc(CN2Cc3ccccc3CC2c2nnc(C)o2)n1` (stereo not given), the cytotoxicity at 10 µM was -4.62%.

For `CCc1nc(-c2cncnc2C2CCCNC2)no1` (stereo not given), the cytotoxicity at 10 µM stood at 1.73%.

With `O=S1(=O)CCC(NCCn2cncc2-c2ccc3c(c2)CCCO3)C1` (stereo not given), the cytotoxicity at 10 µM was determined as 2.97%.

Regarding `Cc1cc(C2CCNCC2)nc(-c2ccsc2)n1`, the cytotoxicity at 10 µM was -1.97%.

Take `CN1C(Cn2cccn2)C[C@@H]2CN(Cc3ccccn3)CC[C@@H]21` (stereo not given in full): the cytotoxicity at 10 µM came out at 0.763%.

Turning to `CC(C)CN1C(=O)C2(CCN(Cc3cccs3)C2)c2ccccc21` (stereo not given), the cytotoxicity at 10 µM came out at 10.1%.

Regarding `COCCN(C)C[C@@H]1CCC[C@@H]2CN(Cc3ccc(OC)nc3)C[C@@H]21`, the cytotoxicity at 10 µM was 8.13%.

Consider `Cn1nccc1-c1ncc2c(c1C(=O)O)CCN(Cc1ccncc1)C2`, for which the cytotoxicity at 10 µM was found to be 6.1%.

In the case of `CCN1C(=O)[C@H]2CN(CC(C)C)C[C@H]2C12CCN(S(C)(=O)=O)CC2`, the cytotoxicity at 10 µM came out at 10.3%.
